Source: ChEMBL document CHEMBL2321676, “Antimalarial and Structural Studies of Pyridine-containing Inhibitors of 1-Deoxyxylulose-5-phosphate Reductoisomerase” (ACS Med Chem Lett, 2013)

How the values were obtained:
Plasmodium falciparum [1] = test: Antimalarial activity against Plasmodium falciparum 3D7 after 3 days by SYBR green I assay; format: functional, organism-based; conditions: 3D7, 72 h
Plasmodium falciparum [2] = test: Antimalarial activity against Plasmodium falciparum Dd2 after 3 days by SYBR green I assay; format: functional, organism-based; conditions: Dd2, 72 h
[3] = Inhibition of Escherichia coli recombinant DXR using DXP as substrate preincubated for 5 mins
[4] = Selectivity index, ratio of EC50 for human WI38 cells to EC50 for Plasmodium falciparum; format: toxicity, cell-based, WI-38; conditions: read-out: Ratio EC50
WI-38 = test: Cytotoxicity against human WI38 cells after 48 hrs by MTS assay; format: cell-based; conditions: WI-38, 48 h
[5] = Inhibition of Plasmodium falciparum recombinant DXR using DXP as substrate preincubated for 5 mins
Procedure, shortened: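 Recombinant P. falciparum DXR. Inhibition is expressed as Ki.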

Plasmodium falciparum [6] = test: Ratio of fosmidomycin Ki to compound Ki for Plasmodium falciparum recombinant DXR
[7] = Half life in plasma (unknown origin); format: ADME, cell-free; conditions: unidentified

half-life [7]	Structure (SMILES)	EC50 (Plasmodium falciparum [1])	EC50 (Plasmodium falciparum [2])	Ki [3]	selectivity ratio [4]	EC50 (WI-38)	Ki [5]	Ratio Ki (Plasmodium falciparum [6])
–	CC(=O)N(O)CCC(c1ccccc1)P(=O)(O)O (stereo unspecified)	3500 nM	1700 nM	–	–	–	–	–
–	O=CN(O)CCC(c1cccnc1)P(=O)(O)O (stereo unspecified)	340 nM	180 nM	87 nM	> 1700	> 300000 nM	13 nM	–
–	O=CN(O)CCC(c1ccncc1)P(=O)(O)O (stereo unspecified)	180 nM	170 nM	35 nM	> 1700	> 300000 nM	8.9 nM	2.4
–	CC(=O)N(O)CCC(c1ccncc1)P(=O)(O)O (stereo unspecified)	630 nM	460 nM	82 nM	> 1700	> 300000 nM	13 nM	1.6
–	O=CN(O)CCC(c1ccccc1)P(=O)(O)O (stereo unspecified)	–	–	1500 nM	–	–	480 nM	–
–	CCN(CC)CCCC(C)Nc1ccnc2cc(Cl)ccc12 (stereo unspecified) [CHLOROQUINE]	21 nM	120 nM	–	–	–	–	–
1 h	O=CN(O)CCCP(=O)(O)O [FOSMIDOMYCIN]	1170 nM	440 nM	–	–	–	–	–
–	CC(=O)N(O)CCC(c1cccnc1)P(=O)(O)O (stereo unspecified)	440 nM	310 nM	42 nM	> 1700	> 300000 nM	1.9 nM	11
